Assay outcomes (PubChem BioAssay)
Only some compounds are listed: those with a hit (about 2.2% of all), similar ones and a draw of the others.
SMARCA2 activ = activators of SMARCA2 function; MG213 cells, MMTV-luciferase reporter, dexamethasone, overnight; activation, % at 9.1 µM; 370,000 compounds, 1% hits; AID 652017; in the data active means activation above about 7.8%;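 further: 0% = vehicle wells and 100% = reference activator wells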
NR2E3 ag-1 = agonists of human nuclear receptor NR2E3 | Q9Y5X4 | GST-NR2E3/biotin-RetCOR TR-FRET, 1536-well | inhibition of corepressor binding, % at 4.78 µM | 320,000 compounds, 0.12% hits | AID 2300;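 active means percent inhibition above the cutoff of mean plus 3 SD of all tested compounds, set per screening campaign, cut at about 20% in these data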;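 further: 0% = DMSO wells and 100% = biotin wells as full block of FRET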
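Test system – NR2E3–RetCOR corepressor complex · Quantity – NR2E3 fusion 1.35 nM · Buffer or medium – Tris pH 7.5 · Incubation – Compound–protein incubation for 5 h at 4 °C · Technique – TR-FRET, Eu(K)-anti-GST donor, streptavidin-D2 acceptor, ex 340, em 617/671 nm · Evaluation – percent inhibition of 671/617 nm emission ratio versus biotin and DMSO controls · Plate – 1536-well format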
GalR3 antag = antagonists of human GalR3; O60755; HEK293 GalR3-CNG cAMP membrane potential fluorescence; galR3 body fused to GalR1 C-terminus; inhibition, % at 3 µM; 360,000 compounds, 0.44% hits; AID 651719;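 active means inhibition above the screen-wide average plus 3 SD, cut at about 13% in these data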;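 further: forskolin and galanin both at EC90 stimulate the cells; cAMP rise reported by CNG channel membrane potential dye signal; 0% = forskolin plus galanin with DMSO and 100% = forskolin alone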
COUP-TFII inh = blocks human COUP-TFII nuclear receptor | HEK293T NGFI-A luciferase reporter, luminescence | inhibition, % at 8.6 µM | 370,000 compounds, 0.7% hits | AID 686940;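 active means inhibition above a per-plate cutoff, mean inhibition of test wells between control levels plus 3 SD, cut at about 38% in these data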;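 further: cells cotransfected with COUP-TFII expression vector driving the NGFI-A reporter; 0% = median of COUP-TF2 test wells and 100% = reporter-only cells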
Target sequence (P24468 whole entry, looked up): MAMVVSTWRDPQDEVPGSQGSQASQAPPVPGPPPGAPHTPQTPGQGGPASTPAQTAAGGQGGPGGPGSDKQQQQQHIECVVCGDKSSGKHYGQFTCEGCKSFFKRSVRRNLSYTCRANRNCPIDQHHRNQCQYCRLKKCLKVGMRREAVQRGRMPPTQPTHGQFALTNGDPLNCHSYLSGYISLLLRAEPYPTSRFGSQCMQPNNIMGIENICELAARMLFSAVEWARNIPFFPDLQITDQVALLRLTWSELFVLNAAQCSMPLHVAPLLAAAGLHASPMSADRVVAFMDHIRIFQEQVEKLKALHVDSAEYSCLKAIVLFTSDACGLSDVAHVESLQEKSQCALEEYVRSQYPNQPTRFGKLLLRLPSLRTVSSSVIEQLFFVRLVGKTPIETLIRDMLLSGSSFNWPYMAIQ
NR2E3 ag-2 = human photoreceptor-specific nuclear receptor agonism; inhibition of corepressor binding, % at 3.98 µM; 360,000 compounds, 0.35% hits; Q9Y5X4; CHO-S Gal4-NCOR/VP16-NR2E3 two-hybrid, luciferase;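 active means inhibition above the mean of all tested compounds plus 3 SD, cut at about 70% in these data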;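 further: 0% = DMSO with NR2E3 transfected cells and 100% = cells lacking NR2E3 construct; higher means lower luciferase signal from less NR2E3 corepressor binding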
SMARCA2 conf = SMARCA2 activation, confirmation screen. 3,500 compounds, 30% hits. AID 652260. activation, % at 9.1 µM. MG213 cells, MMTV-luciferase with dexamethasone, luminescence, overnight; MG213 cells expressing E1A, Rb sequestered; DMSO wells 0%, reference activator 100%. shares compounds with SMARCA2 activ;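 active means activation above its plate's cutoff, the mean activation of tested wells plus 3 SD, cut at about 7.9% in these data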
GAL4-VP16 Luc = counter-screen for SMARCA2 activators: GAL4-VP16 luciferase reporter activation | 3,500 compounds, 41% hits | AID 686939 | activation, % at 9.1 µM | HEK293 GAL4-VP16 pG5luc reporter, luciferase luminescence; scaled: DMSO wells 0%, SAHA wells 100% | shares compounds with SMARCA2 activ;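 active means activation above the solvent-only control well mean plus 3 SD, averaged across control plates, cut at about 5.2% in these data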
Active calls of the source: *; nt = no result given.

SMILES	SMARCA2 activ	NR2E3 ag-1	GalR3 antag	COUP-TFII inh	NR2E3 ag-2	SMARCA2 conf	GAL4-VP16 Luc
C/C(=N/NC(=O)c1ccoc1C)c1cccs1	13*	nt	nt	-46	nt	9.2*	5.2*
CCCCCCC/C=C(\C)[C@@H](O)[C@@H](C)C(=O)N1CCC[C@@H]1C(=O)O	nt	nt	nt	-9	nt	nt	nt
O=c1c(-c2ccc(O)cc2)coc2cc(O)cc(O)c12	9.0*	3	2	-65	-167	14*	11*
O=C(Nc1c(-c2ccccc2)nc2ncccn12)c1ccc(F)cc1	0	nt	nt	0	nt	nt	nt
CN(CC#Cc1ccccc1)C(N)=NC(=O)/C=C/c1cccc(C(F)(F)F)c1	-3	nt	nt	-10	nt	nt	nt
O=C(CNC(=O)c1cccs1)OCC(=O)c1ccc(Cl)cc1	0	6	-5	6	-21	nt	nt
Cc1cc(Cl)c2oc(C(=O)NCC(C)(C)N3CCOCC3)c(C)c2c1	9.3*	1	-10	5	-11	4	5.2*
CC1=C(C(=O)Nc2ccccn2)C(c2ccc(N(C)C)cc2)n2ncnc2N1 (stereo not drawn)	8.1*	0	5	-35	-34	1	-1
COc1ccc(CN2C3=NC(c4ccccc4)CC(=O)N3/C(=C\c3ccccc3)C2c2ccccc2)c(OC)c1 (stereo not drawn)	nt	nt	nt	14	nt	nt	nt
COc1ccc(N2CCN(c3ncnc4nc[nH]c34)CC2)cc1	0	6	3	5	-13	nt	nt
COC(=O)[C@]12C[C@H](CC(=O)NCc3cccs3)C(=O)N(Cc3ccccc3)C1=C[C@H](COCc1ccccc1)O[C@@H]2C	-3	nt	nt	-17	nt	nt	nt
COC(=O)C[C@H]1CC[C@@H]2[C@@H](COc3ccc(NC(=O)c4ccno4)cc3C(=O)N2C)O1	-3	nt	nt	-6	nt	nt	nt
O=C(CCCN1C(=O)/C(=C/c2cccs2)SC1=S)NNC(=O)c1cccnc1	0	1	-8	10	11	nt	nt
Cc1cc(C(=O)COC(=O)C2=NNC(=O)CC2)c(C)n1-c1ccccc1	-5	-2	-5	1	24	nt	nt
O=C(CSc1nnc(-c2cnccn2)n1-c1ccccc1)Nc1ccc2cn[nH]c2c1	8.7*	nt	nt	-15	nt	3	-1
Cc1ccc(S(=O)(=O)N(CCc2ccccc2)CC(=O)N2CCOCC2)cc1	0	nt	nt	0	nt	nt	nt
OC[C@H]1O[C@@H](n2cnc3c(NCc4ccco4)ncnc32)[C@H](O)[C@@H]1O	0	nt	-6	-2	4	nt	nt
COC(=O)[C@H](CC(C)C)N(Cc1cn(Cc2ccccc2)nn1)S(=O)(=O)c1ccccc1Br	-4	nt	nt	-1	nt	nt	nt
COc1cccc(NC(=O)CN2C(=O)NC3(CCc4ccccc43)C2=O)c1 (stereo not drawn)	9.0*	0	-6	7	-28	0	0
CN(c1c2c(nc3ncnn13)CCCC2)C1CCCCC1	7	nt	nt	9	nt	nt	nt
CCOc1ccc(-n2c(SCC(=O)Nc3ccc4cn[nH]c4c3)nnc2-c2ccc(C(C)(C)C)cc2)cc1	-3	nt	nt	-5	nt	nt	nt
CN(C)CCN(C(=O)c1ccc2ccccc2c1)c1nc2cc3c(cc2s1)OCO3	11*	nt	-3	-8	0	1	1
COc1cccc(/C=C2\CC3(OC(=O)c4ccc(Cl)cc4)CCCN2C3)c1 (stereo not drawn)	2	nt	nt	-14	nt	nt	nt
Cc1nccc(-c2cc(-c3ccc(Cl)cc3Cl)no2)n1	16*	2	-4	-25	-92	14*	3
N#C/C(=C\c1c[nH]c2ccccc12)C(=O)NC1CC1	10*	-1	-8	-14	-8	11*	11*
CCC(=O)Nc1cc(-c2cc3ccccc3oc2=O)ccc1OC	9.3*	3	-3	-57	-49	11*	9.6*
